Experimental findings from ChEMBL document CHEMBL5257157, “Biological evaluation of novel amidino substituted coumarin-benzazole hybrids as promising therapeutic agents” (RSC Med Chem, 2023) are described below.

SMILES strings stand for the structures.

The subject of data set [1] is CCRF-CEM. As to the kind of experiment: Antiproliferative activity against human CEM cells assessed as inhibition of cell growth. In kind it is functional, cell-based.
In data set [2] the test system is Sindbis virus. As to the kind of experiment: Antiviral activity against Sindbis virus infected in human Huh-7 cells assessed as inhibition of virus-induced cytopathogenic effect incubated for 3 to 7 days by MTS assay. In kind it is functional, organism-based.
Data set [3] can be described thus: Cytotoxicity against human HEL 299 cells assessed as inhibition of cell growth incubated for 72 hrs by CellTiter96 Aqueous One Solution cell proliferation assay. The format is toxicity, cell-based.
Data set [4] concerns Zika virus. Put plainly: Antiviral activity against Zika virus Mr776 infected in human Huh-7 cells assessed as inhibition of virus-induced cytopathogenic effect incubated for 3 to 7 days by MTS assay. Particulars: Mr776, Huh-7; call rule not given here. The format is functional, organism-based.
For data set [5], the system named is Human coronavirus OC43. Put plainly: Antiviral activity against HCoV-OC43 infected in human HEL 299 cells assessed as inhibition of virus-induced cytopathogenic effect incubated for 3 to 7 days by MTS assay. The format is functional, organism-based. Particulars: Betacoronavirus 1, HEL 299.
Data set [6] in a line: Drug localization in nuclear membrane of human HEp-2 cells at 10 uM incubated for 3 hrs by confocal microscopy analysis. The format is ADME, cell membranes. Particulars: hep-2, 3 h. The essentials:
(§1)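 Compound autofluorescence was imaged by fluorescence microscopy in Hep-2 cells (ATCC CCL-23). Cells were given 10 μM and incubated for 3 hours to allow cellular uptake before imaging. Localization to subcellular compartments was judged from the fluorescence pattern.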

The nature of data set [7]: Drug localization in nucleolus of human HEp-2 cells at 10 uM incubated for 3 hrs by confocal microscopy analysis. The format is ADME, subcellular. Particulars: hep-2, 3 h. The essentials:
as §1

The nature of data set [8]: Antiviral activity against HCoV-NL63 infected in human Huh-7 cells assessed as inhibition of virus-induced cytopathogenic effect incubated for 3 to 7 days by MTS assay. Particulars: Human coronavirus NL63, Huh-7. In kind it is functional, cell-based.
The test system of data set [9] is Human alphaherpesvirus 1. As to the kind of experiment: Antiviral activity against HSV-1 KOS infected in human HEL 299 cells assessed as inhibition of virus-induced cytopathogenic effect incubated for 3 to 7 days by MTS assay. The format is functional, organism-based. Particulars: Human alphaherpesvirus 1, KOS.
Data set [10] is described as follows: Antiproliferative activity against human DND41 cells assessed as inhibition of cell growth incubated for 72 hrs by CellTiter96 Aqueous One Solution cell proliferation assay. The format is functional, cell-based. Particulars: DND41, 72 h.
The test system of data set [11] is Respiratory syncytial virus. As to the kind of experiment: Antiviral activity against RSV infected in human HEL 299 cells assessed as inhibition of virus-induced cytopathogenic effect incubated for 3 to 7 days by MTS assay. The format is functional, organism-based.
In data set [12] the test system is Influenza B virus. Put plainly: Antiviral activity against influenza B virus infected in dog MDCK cells assessed as inhibition of virus-induced cytopathogenic effect incubated for 3 to 7 days by MTS assay. The format is functional, organism-based.
Data set [13] relates to Human coronavirus 229E. Put plainly: Antiviral activity against HCoV-229E infected in human HEL 299 cells assessed as inhibition of virus-induced cytopathogenic effect incubated for 3 to 7 days by MTS assay. In kind it is functional, organism-based.
In data set [14] the test system is NCI-H460. Put plainly: Antiproliferative activity against human NCI-H460 cells assessed as inhibition of cell growth incubated for 72 hrs by CellTiter96 Aqueous One Solution cell proliferation assay. The format is functional, cell-based. Particulars: NCI-H460, 72 h.
Data set [15] deals with Z-138. Put plainly: Antiproliferative activity against human Z138 cells assessed as inhibition of cell growth incubated for 72 hrs by CellTiter96 Aqueous One Solution cell proliferation assay. Particulars: Z-138, 72 h. The format is functional, cell-based.
The test system of data set [16] is LN-229. As to the kind of experiment: Antiproliferative activity against human LN-229 cells assessed as inhibition of cell growth incubated for 72 hrs by CellTiter96 Aqueous One Solution cell proliferation assay. In kind it is functional, cell-based. Particulars: LN-229, 72 h.
The nature of data set [17]: Drug localization in cytoplasm of human HEp-2 cells at 10 uM incubated for 3 hrs by confocal microscopy analysis. In kind it is ADME, subcellular. Particulars: hep-2, 3 h. The essentials: as §1
Data set [18] in a line: Cytotoxicity against human PBMC cells assessed as reduction in cell viability at 0.006 to 4 uM measured after 72 hrs by CellTiter96 Aqueous One Solution cell proliferation assay. Particulars: dose 0.006-4 µM. In kind it is toxicity, cell-based.
In data set [19] the test system is HL-60. Put plainly: Antiproliferative activity against human HL-60 cells assessed as inhibition of cell growth incubated for 72 hrs by CellTiter96 Aqueous One Solution cell proliferation assay. Particulars: HL-60, 72 h. The format is functional, cell-based.
Data set [20] can be described thus: Cytotoxicity against human PBMC cells assessed as reduction in cell viability measured after 72 hrs by CellTiter96 Aqueous One Solution cell proliferation assay. The format is toxicity, cell-based. The essentials:
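Normal peripheral blood mononuclear cells from healthy donors were exposed to compound for 72 hours, at concentrations up to a highest dose of 100 μM. Viability is given as a percentage of untreated PBMC control.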

The subject of data set [21] is K562. As to the kind of experiment: Antiproliferative activity against human K562 cells assessed as inhibition of cell growth incubated for 72 hrs by CellTiter96 Aqueous One Solution cell proliferation assay. The format is functional, cell-based. Particulars: K562, 72 h.
Data set [22] in a line: Antioxidant activity assessed as ABTS radical scavenging activity incubated for 5 mins by absorbance based microplate reader analysis. The format is functional. The essentials: (§2)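 Pure compounds tested in three colorimetric antioxidant assays, each run alongside the reference BHT. […] ABTS: direct reaction with ABTS•+ radical cation, reported as IC50. DPPH: scavenging of the stable DPPH radical by proton or electron donation, reported as IC50. FRAP: reducing power, expressed as mmolFe2+/mmolC.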

Data set [23] in a line: Antioxidant activity assessed as reduction of Fe3+ complex to Fe2+ analogue by measuring mmolFe2+/mmolc by FRAP assay. The format is functional. The essentials: as §2
The subject of data set [24] is Yellow fever virus. As to the kind of experiment: Antiviral activity against Yellow fever virus 17D infected in human Huh-7 cells assessed as inhibition of virus-induced cytopathogenic effect incubated for 3 to 7 days by MTS assay. The format is functional, organism-based.
Data set [25] can be described thus: Cytotoxicity against dog MDCK cells assessed as inhibition of cell growth incubated for 72 hrs by CellTiter96 Aqueous One Solution cell proliferation assay. In kind it is toxicity, cell-based, Canis lupus familiaris.
In data set [26] the test system is Huh-7. As to the kind of experiment: Cytotoxicity against human Huh-7 cells assessed as inhibition of cell growth incubated for 72 hrs by CellTiter96 Aqueous One Solution cell proliferation assay. The format is functional.
Data set [27] deals with CAPAN-1. Put plainly: Antiproliferative activity against human CAPAN-1 cells assessed as inhibition of cell growth incubated for 72 hrs by CellTiter96 Aqueous One Solution cell proliferation assay. In kind it is functional, cell-based. Particulars: CAPAN-1, 72 h.
Data set [28] concerns Influenza A virus. Put plainly: Antiviral activity against influenza virus H3N2 infected in dog MDCK cells assessed as inhibition of virus-induced cytopathogenic effect incubated for 3 to 7 days by MTS assay. The format is functional, organism-based.
For data set [29], the system named is Influenza A virus. Put plainly: Antiviral activity against influenza virus H1N1 infected in dog MDCK cells assessed as inhibition of virus-induced cytopathogenic effect incubated for 3 to 7 days by MTS assay. In kind it is functional, organism-based.
Data set [30] is described as follows: Antioxidant activity assessed as DPPH radical scavenging activity incubated for 5 mins by absorbance based microplate reader analysis. The format is functional. The essentials: as §2

As for `CCN(CC)c1ccc2cc(-c3nc4ccccc4[nH]3)c(=N)oc2c1`, the IC50 in data set [1] came to 0.059 µM.

As to `CCN(CC)c1ccc2cc(-c3nc4ccc(C5=NCCCN5)cc4s3)c(=O)oc2c1.Cl`, the EC50 is greater than 100 µM in [2]; greater than 100 µM in [4]; 28.9 µM in data set [5]; greater than 100 µM in data set [8]; 25.5 µM in [9]; 43.4 µM in data set [11]. Also, the EC50 in data set [12] was greater than 100 µM; in data set [13] it was 33 µM; in data set [24] it was greater than 100 µM; in [28] it was greater than 100 µM; in data set [29] it was greater than 100 µM. The values for the CC50 at 72 h in [3] and in data set [25] were greater than 100 µM and 4.2 µM, respectively. Besides, the Drug uptake entry in data set [6], in data set [7] and in data set [17] was “Active” in each case. Besides, the IC50 was 1.3 µM in data set [10]; greater than 100 µM in data set [14]; 1.5 µM in [15]; 1.8 µM in data set [16]; greater than 100 µM in [19]; greater than 100 µM in [21]. The IC50 is 980 µM in [22] and 2 µM in [27]. In addition, the Activity in data set [18] was greater than 80%; in [23], 3.29 mmol/mmol. For the same compound, the IC50 at 72 h in data set [20] was 1.7 µM. Moreover, the CC50 in data set [26] amounted to 1.8 µM.

For the compound `O=c1oc2ccccc2c(Cl)c1-c1nc2cc(C3=NCCN3)ccc2[nH]1`, the EC50 in [2], in data set [4], in data set [5], in data set [8], in data set [9] and in data set [11] was greater than 100 µM each time. Besides, the EC50 in data set [12], in [13], in data set [24], in data set [28] and in data set [29] was greater than 100 µM in each case. Further, the CC50 at 72 h in data set [3] worked out at 99.5 µM; in [25], 92.1 µM. Further, the IC50 was 440 µM in data set [30]; 36.5 µM in data set [10]; greater than 100 µM in data set [14]; 50.5 µM in data set [15]; greater than 100 µM in data set [16]; 55.7 µM in data set [19]. Further, the IC50 in [21] is greater than 100 µM; in [22], 370 µM; in [27] it was 99.3 µM. Besides, in data set [23], the Activity was 35.1 mmol/mmol. For the same compound, the CC50 in [26] was 85 µM.

Turning to `CCN(CC)c1ccc2cc(-c3nc4cccnc4s3)c(=N)oc2c1`, the IC50 in [1] amounted to 0.17 µM.
